Reference: ChEMBL document CHEMBL1157096, “Bioactive metabolites from cultures of basidiomycete Favolaschia tonkinensis” (J Nat Prod, 2010)
Converted amounts (≈) assume the structure as drawn.

Tests used:
[1] = system: KB; assay: Cytotoxicity against human KB cells by resazurin microplate assay; type: functional, cell-based
Summary of the method: (§1)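 Resazurin microplate assay on KB (oral human epidermoid carcinoma), MCF-7 (human breast cancer) and NCI-H187 (human small-cell lung cancer) cells, with IC50 in µg/mL.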

[2] = system: MCF7; assay: Cytotoxicity against human MCF7 cells by resazurin microplate assay; type: functional, cell-based; summary of the method: as §1
[3] = system: Candida albicans; assay: Antifungal activity against Candida albicans; type: functional, organism-based
Summary of the method: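 Candida albicans tested by resazurin microplate assay, with IC50 in µg/mL.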

[4] = system: Vero; assay: Cytotoxicity against african green monkey Vero cells by green fluorescent protein assay; type: cell-based; conditions: Chlorocebus sabaeus
Summary of the method: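 Vero (African green monkey kidney fibroblast) cytotoxicity measured by green fluorescent protein (GFP)-based method.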

[5] = system: Plasmodium falciparum; assay: Antimalarial activity against Plasmodium falciparum K1 assessed as [G-3H]hypoxanthine uptake after 24 hrs by scintillation counting; type: functional, organism-based; conditions: K1, 24 h
Summary of the method: (§2)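 Plasmodium falciparum strain K1 tested by microculture radioisotope technique, with IC50 in µg/mL.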

[6] = system: NCI-H187; assay: Cytotoxicity against human NCI-H187 cells by resazurin microplate assay; type: functional, cell-based; summary of the method: as §1
[7] = system: Plasmodium falciparum; assay: Antimalarial activity against Plasmodium falciparum K1; type: functional, organism-based; summary of the method: as §2

| SMILES | IC50 [1] [µg/mL] | IC50 [2] [µg/mL] | IC50 [3] [µg/mL] | IC50 [4] [µg/mL] | IC50 [5] [µg/mL] | IC50 [6] [µg/mL] | IC50 [7] [µg/mL] |
| --- | --- | --- | --- | --- | --- | --- | --- |
| NC(=O)c1ccc2c(c1)C=C/C(=C\Cl)CO2 | 12.1 (≈ 51.6 µM) | > 50 | > 50 | > 50 | > 10 | > 50 | – |
| O=C(O)c1ccc2c(c1)C=C/C(=C\Cl)CO2 | 0.78 (≈ 3.3 µM) | > 50 | > 50 | > 50 | > 10 | 11.7 (≈ 49.3 µM) | – |
| CO\C=C(C(=O)OC)/C(C)=C(\C=C\c1ccc(Cl)c(OC)c1)OC [9-METHOXYSTROBILURIN B] | 5.45 (≈ 15.4 µM) | 4.86 (≈ 13.8 µM) | 0.22 (≈ 0.624 µM) | 7.91 (≈ 22.4 µM) | 0.3 (≈ 0.85 µM) | 0.4 (≈ 1.13 µM) | – |
| CO/C=C(/C(=O)OC)[C@H](C)[C@H](/C=C/c1ccc(Cl)c(OC)c1)OC [(-)-OUDEMANSIN B] | 0.73 (≈ 2.06 µM) | 27.8 (≈ 78.5 µM) | 0.89 (≈ 2.51 µM) | 14.3 (≈ 40.2 µM) | – | 0.02 (≈ 0.0564 µM) | 0.4 (≈ 1.13 µM) |
| COc1cccc2c1C(=O)c1c(O)c3c(c(O)c1C2=O)C[C@@](O)(C(=O)CO)C[C@@H]3O[C@H]1C[C@H](N)[C@H](O)[C@H](C)O1 [DOXORUBICIN] | 0.25 (≈ 0.46 µM) | 0.57 (≈ 1.05 µM) | – | – | – | 0.04 (≈ 0.0736 µM) | – |
| CO\C=C(C(=O)OC)/C(C)=C(\C=C\c1ccc2c(c1)OC(C)(C)[C@@H](OCC=C(C)C)CO2)OC | 14.3 (≈ 30.3 µM) | 15.4 (≈ 32.6 µM) | 0.5 (≈ 1.06 µM) | 24 (≈ 50.7 µM) | 0.03 (≈ 0.0635 µM) | 0.36 (≈ 0.762 µM) | – |
| C[C@H]1[C@@H](O)O[C@@H]2O[C@@]3(C)CC[C@H]4[C@H](C)CC[C@@H]1[C@@]24OO3 [ARTENIMOL] | – | – | – | – | 0.0011 (≈ 0.00387 µM) | – | – |
| CO/C=C(/C(=O)OC)[C@H](C)[C@H](/C=C/c1ccccc1)OC | 5.48 (≈ 18.9 µM) | > 50 | 0.76 (≈ 2.62 µM) | 39.2 (≈ 135 µM) | – | 15.1 (≈ 52 µM) | 3 (≈ 10.3 µM) |
| Cc1c2ccncc2c(C)c2c1[nH]c1ccccc12 [ELLIPTECINE] | 0.45 (≈ 1.83 µM) | – | – | 1.18 (≈ 4.79 µM) | – | 0.68 (≈ 2.76 µM) | – |
| CO\C=C(C(=O)OC)/C(C)=C(\C=C\c1ccccc1)OC [9-METHOXYSTROBILURIN A] | 1.39 (≈ 4.82 µM) | 12.4 (≈ 43.1 µM) | 0.06 (≈ 0.208 µM) | 21.3 (≈ 73.8 µM) | 0.39 (≈ 1.35 µM) | 1.57 (≈ 5.44 µM) | – |
| C[C@@H]1[C@H](O)[C@@H](C)/C=C/C=C/C=C/C=C/C=C/C=C/C=C/[C@H](O[C@@H]2O[C@H](C)[C@@H](O)[C@H](N)[C@@H]2O)C[C@@H]2O[C@](O)(C[C@@H](O)C[C@@H](O)[C@H](O)CC[C@@H](O)C[C@@H](O)CC(=O)O[C@H]1C)C[C@H](O)[C@H]2C(=O)O [AMPHOTERICIN B] | – | – | 0.07 (≈ 0.0758 µM) | – | – | – | – |
